Assays:
CRBPII = molecular target: T1, CRBPII (Rattus norvegicus, UniProt P06768); assay type: binding; conditions: excitation spectra pre- and post-column
T1 sequence (P06768 1-134): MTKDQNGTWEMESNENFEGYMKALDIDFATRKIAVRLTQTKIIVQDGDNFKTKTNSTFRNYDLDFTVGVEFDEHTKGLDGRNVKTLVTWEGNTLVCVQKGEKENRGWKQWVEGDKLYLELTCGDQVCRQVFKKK
Outline: (§1)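 Sephadex G-50 (fine) was equilibrated for several days in 20 mM KH2PO4, 100 mM KCl, pH 7.4. Small syringe columns were poured, a separate one for each protein–ligand pair. E. coli-expressed, FPLC-purified protein carried bound retinol. Excitation spectra of the complex were recorded before and after passage, with roughly equivalent free retinol in buffer as reference. Blanks were subtracted.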

CRBPI [1] = molecular target: T2, CRBPI (Rattus norvegicus, UniProt P02696); assay: Fluorescence titration binding of retinoids to CRBPI; conditions: for affinity of CRBPI compared to CRBPII (fold stronger): ratio of Kd′ values CRBPII/CRBPI
T2 sequence (P02696 1-135): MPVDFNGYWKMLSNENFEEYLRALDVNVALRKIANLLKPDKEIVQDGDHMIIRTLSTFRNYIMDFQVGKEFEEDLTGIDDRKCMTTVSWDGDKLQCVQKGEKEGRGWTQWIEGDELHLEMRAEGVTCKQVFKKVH

CRBPI [2] = molecular target: T2, CRBPI; assay type: binding; conditions: excitation spectra pre- and post-column
Outline: as §1

CRBPI and II = conditions: 19F NMR estimate; cited from earlier work

elution of complex with CRBPII through Sephadex G-50 (CRBPII)	CRBPI affinity for 9-cis-retinol relative to all-trans- and 13-cis-retinol (fold lower) (CRBPI [1]; ratio of Kd′ values)	affinity of CRBPI compared to CRBPII (fold stronger) (CRBPI [1])	elution of complex with CRBPI through Sephadex G-50 (CRBPI [2])	SMILES	Kd′ value of CRBPI relative to CRBPII (fold less) (CRBPI and II)
eluted bound	~ 3 fold	~ 6 fold	eluted bound	CC1=C(/C=C/C(C)=C\C=C\C(C)=C\CO)C(C)(C)CCC1 [9-cis-retinol]	–
bound	–	~ 3 fold	bound	CC1=C(/C=C/C(C)=C/C=C/C(C)=C/CO)C(C)(C)CCC1 [all-trans-retinol]	10–100 fold

Reference: publication PMC4113001 (Biochimica et biophysica acta, 2011)
